Measurements taken from PMC8359308 (Clinical Pharmacology in Drug Development, 2020).
Like-named read-outs stand apart in the source and are kept apart here.

Tests used:
[1] = mostly normal hepatic function or mild hepatic impairment; cited from earlier work
[2] = food with high calories and high fat content or concurrent rabeprazole; cited from earlier work
[3] = cited from earlier work
[4] = Safety assessment after single oral 100 mg dose; type: in vivo, human; conditions: all 24 participants
Summary of the method: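 Participants were confined from day -1 through day 6, with telephone follow-up 28–35 days post-dose. AEs, laboratory values, physical examination, vital signs, ECGs and concomitant medications were monitored throughout. AEs were treatment-emergent if onset or worsening came after dosing and before follow-up, and were coded with MedDRA 22.0. Baseline was the last predose measurement. Analysis was descriptive.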

[5] = Phase I single-dose pharmacokinetics of unbound plasma glasdegib; type: in vivo, human; conditions: single oral 100 mg, fasted
Summary of the method: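 Single oral 100 mg tablet with about 240 mL water after a fast of at least 10 h, with no food for 4 h post-dose. Unbound samples were taken predose and at 1, 2 and 4 h. K2EDTA plasma was dialysed against PBS to equilibrium (6 h). Sertraline (300 ng/mL) served as positive control and glasdegib (100 ng/mL) as dialysis QC. Samples were read by LC-MS/MS (LLQ 1 ng/mL). Unbound parameters = fu × total noncompartmental values.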

[6] = test system: cytochrome P450 (CYP) 3A4/5; conditions: human hepatocytes, reaction phenotyping; cited from earlier work
[7] = ketoconazole coadministered versus glasdegib alone; cited from earlier work
[8] = Unbound fraction in plasma by equilibrium dialysis; type: in vitro ADME, human; conditions: for f u (fraction of unbound drug in plasma): geometric mean (%CV); for f u in plasma: statistic not given
[9] = type: in vivo, human; conditions: for AUC(0-inf) / AUC(0-t) / Tmax: po, total glasdegib; for AUC(0-inf): AUCinf; for AUC(0-inf) / AUC(0-t) / Tmax / CL/F, total glasdegib / Cmax, total glasdegib: single oral 100 mg, fasted; for AUC(0-t): AUClast; for Tmax: median (range)
Summary of the method: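 Single oral 100 mg tablet dose of test compound after ≥10 h fast, with about 240 mL water and no food for 4 h. Plasma drawn predose and 1–120 h post-dose, total drug measured by validated LC-MS/MS. AUCinf (AUClast + Clast/kel, linear/log trapezoidal) and observed Cmax came from noncompartmental analysis. Log-transformed values were compared by one-way ANOVA (unequal variance), giving adjusted GMR versus normal-function controls with 90% CI.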

[10] = rifampin coadministered versus glasdegib alone; cited from earlier work
[11] = moderate hepatic impairment (n = 8), arithmetic mean ± SD
[12] = moderate hepatic impairment (n = 8), geometric mean (%CV)
[13] = normal hepatic function (n = 8), arithmetic mean ± SD
[14] = normal hepatic function (n = 8), geometric mean (%CV)
[15] = severe hepatic impairment (n = 8), arithmetic mean ± SD
[16] = severe hepatic impairment (n = 8), geometric mean (%CV)
[17] = human, plasma, 100 mg, moderate hepatic impairment (n = 8), arithmetic mean ± SD
[18] = human, plasma, 100 mg, moderate hepatic impairment (n = 8), geometric mean (%CV)
[19] = human, plasma, 100 mg, normal hepatic function (n = 8), arithmetic mean ± SD
[20] = human, plasma, 100 mg, normal hepatic function (n = 8), geometric mean (%CV)
[21] = human, plasma, 100 mg, severe hepatic impairment (n = 8), arithmetic mean ± SD
[22] = human, plasma, 100 mg, severe hepatic impairment (n = 8), geometric mean (%CV)
[23] = severe hepatic impairment cohort

SMILES: CN1CC[C@@H](NC(=O)Nc2ccc(C#N)cc2)C[C@@H]1c1nc2ccccc2[nH]1 [glasdegib]
- baseline hepatic function as covariate for variation in glasdegib PK [1]: not a statistically significant covariate
- effect on glasdegib exposure [2]: minimal effect
- dose proportionality of pharmacokinetics [3]: linear dose‐proportional pharmacokinetics
- mean half-life ([3]; clinical dose of 100 mg once daily): 17.4 h
- unbound in plasma ([3]; plasma protein binding, moderately to highly bound): < 10%
- clinically significant changes in laboratory values, vital signs, or ECGs [4]: no clinically significant changes in vital signs or ECGs
- deaths, serious AEs, severe treatment-emergent AEs, discontinuations [4]: no deaths, serious AEs, severe treatment‐emergent AEs, discontinuations from the study
- CLu/F, unbound glasdegib [5, 11]: 104.6 ± 34.6 L/h
- CLu/F, unbound glasdegib [5, 12]: 100.2 (31) L/h
- CLu/F, unbound glasdegib [5, 13]: 124.7 ± 43.5 L/h
- CLu/F, unbound glasdegib [5, 14]: 118.4 (35) L/h
- CLu/F, unbound glasdegib [5, 15]: 111.9 ± 58.1 L/h
- CLu/F, unbound glasdegib [5, 16]: 101.6 (47) L/h
- enzyme in glasdegib biotransformation [6]: major enzyme
- increase in glasdegib AUCinf [7]: 2.4 fold
- increase in glasdegib Cmax [7]: 1.4 fold
- f u (fraction of unbound drug in plasma) ([8]; moderate hepatic impairment (n = 8)): 0.08 (7)
- f u in plasma ([8]; moderate hepatic impairment group): 0.08
- f u (fraction of unbound drug in plasma) ([8]; normal hepatic function (n = 8)): 0.08 (16)
- f u in plasma ([8]; normal hepatic function cohort): 0.08
- f u (fraction of unbound drug in plasma) ([8]; severe hepatic impairment (n = 8)): 0.12 (15)
- f u in plasma ([8]; severe hepatic impairment group): 0.12
- higher f u compared with the normal function cohort ([8]; severe impairment cohort): 50%
- half-life ([9]; human, plasma, oral, 100 mg, mean terminal half-life, range across all hepatic function groups): 18.4 to 20.7 h
- AUC(0-inf) [9, 17]: 12300 ± 3500 ng·h/mL
- AUC(0-inf) [9, 18]: 11900 ng·h/mL
- AUC(0-inf) [9, 19]: 11900 ± 6100 ng·h/mL
- AUC(0-inf) [9, 20]: 10700 ng·h/mL
- AUC(0-inf) [9, 21]: 8660 ± 3130 ng·h/mL
- AUC(0-inf) [9, 22]: 8110 ng·h/mL
- AUC(0-t) [9, 17]: 12200 ± 3460 ng·h/mL
- AUC(0-t) [9, 18]: 11800 ng·h/mL
- AUC(0-t) [9, 19]: 11800 ± 6080 ng·h/mL
- AUC(0-t) [9, 20]: 10600 ng·h/mL
- AUC(0-t) [9, 21]: 8480 ± 3100 ng·h/mL
- AUC(0-t) [9, 22]: 7940 ng·h/mL
- Tmax ([9]; human, plasma, 100 mg, moderate hepatic impairment (n = 8)): 2.5 h
- Tmax ([9]; human, plasma, 100 mg, normal hepatic function (n = 8)): 1.5 h
- Tmax ([9]; human, plasma, 100 mg, severe hepatic impairment (n = 8)): 1 h
- reduction in AUCinf versus normal hepatic function, total glasdegib [9, 23]: 24%
- reduction in Cmax versus normal hepatic function, total glasdegib [9, 23]: 42%
- CL/F, total glasdegib [9, 11]: 8.8 ± 2.8 L/h
- Cmax, total glasdegib [9, 11]: 899.8 ± 215.7 ng/mL
- CL/F, total glasdegib [9, 12]: 8.4 (31) L/h
- Cmax, total glasdegib [9, 12]: 875.9 (26) ng/mL
- CL/F, total glasdegib [9, 13]: 10.2 ± 4.3 L/h
- Cmax, total glasdegib [9, 13]: 989.9 ± 373.1 ng/mL
- CL/F, total glasdegib [9, 14]: 9.3 (49) L/h
- Cmax, total glasdegib [9, 14]: 924.4 (43) ng/mL
- CL/F, total glasdegib [9, 15]: 13.3 ± 5.8 L/h
- Cmax, total glasdegib [9, 15]: 612.0 ± 342.8 ng/mL
- CL/F, total glasdegib [9, 16]: 12.3 (42) L/h
- Cmax, total glasdegib [9, 16]: 536.3 (59) ng/mL
- decrease in glasdegib AUCinf [10]: approximately 70%
- decrease in glasdegib Cmax [10]: 35%
